The nature of data set [1]: Solubility was determined. It is filed as physicochemical. The procedure, abridged:
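Aqueous solubility measured in HPLC-grade water by a UV absorptivity method, reported in mg/mL.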

The species entered for another data set is Oryctolagus cuniculus. Put plainly: Percentage inhibition by the compound in isolated rabbit corpus cavernosum at 10 uM. It is filed as functional. The procedure, abridged: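 New Zealand white rabbits (3.4–3.7 kg) euthanized by pentobarbital overdose. Corpus cavernosum strips, 3–5 mm, cut after removal of the tunica and held in modified Krebs-Henseleit bicarbonate buffer at 37 °C. Isometric force recorded. Strips pre-contracted with phenylephrine 3 μM to a steady force, then compound added. Result is % inhibition of force relative to vehicle control; n given per value.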

Data set [2] in a line: Effect on maxi-K mediated outward current in xenopus laevis oocytes at 20 uM. It is filed as functional, Xenopus sp., Oocyte. The procedure, abridged:
(§1)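 Two-electrode voltage clamp of whole-cell outward K+ current in Xenopus laevis oocytes expressing cloned hSlo maxi-K channels. Single drug concentration per line. Current is the iberiotoxin-sensitive fraction, tested in at least five oocytes. Value is the average current as a percentage of drug-free control (100%).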

The test system of a further data set is Oocyte. Put plainly: Effect on maxi-K mediated outward current in xenopus laevis oocytes at 20 uM; In soluble. Type of data set: functional, cell-based. The settings on record: Xenopus sp. The gist of the method: as §1
The nature of data set [3]: Effect on maxi-K mediated outward current in xenopus laevis oocytes at 5 uM. Type of data set: functional, Xenopus sp., Oocyte. The procedure, abridged: as §1

Molecules are shown by their SMILES. ≈ marks a conversion by molar mass, not a printed value.

As for `CSc1c(O)nc2ccc(C(F)(F)F)cc2c1-c1cc(Cl)ccc1O`, the solubility (usually the dissolved amount per volume that the medium holds) in data set [1] was less than 1 µg/mL. In the data set listed under Oryctolagus cuniculus, the Inhibition (commonly the percentage by which the read-out fell short of the control) worked out at 22%. Further, the hSlo current in data set [2] is on record as 231%.

As for `CC(C)(C)Sc1c(O)nc2ccc(C(F)(F)F)cc2c1-c1cc(Cl)ccc1O`, the solubility in data set [1] was less than 1 µg/mL. The hSlo current result with Oocyte is “Insoluble”; in data set [3], 73%.

As for `Oc1ccc(Cl)cc1-c1c(S)c(O)nc2ccc(C(F)(F)F)cc12`, in data set [1], the solubility is 3 µg/mL (≈ 8.07 µM). The hSlo current in data set [2] was determined as 197%.

In data set [1], `OCCSc1c(O)nc2ccc(C(F)(F)F)cc2c1-c1cc(Cl)ccc1O` gave a solubility of 4 µg/mL (≈ 9.62 µM). The same compound returned an Inhibition in the data set filed under Oryctolagus cuniculus of 43%. Moreover, the hSlo current in data set [2] is recorded as 348%.

For the compound `O=c1[nH]c2cc(C(F)(F)F)ccc2n1-c1cc(Cl)ccc1O`, in the data set filed under Oryctolagus cuniculus, the Inhibition came to 31%. In addition, in data set [2], the hSlo current was 132%.

`OCCCSc1c(O)nc2ccc(C(F)(F)F)cc2c1-c1cc(Cl)ccc1O` returned a solubility in data set [1] of 3 µg/mL (≈ 6.98 µM). This compound also showed an Inhibition in the data set filed under Oryctolagus cuniculus of 23%. This compound also displayed a hSlo current in data set [2] of 242%.

Consider `OCC(O)CSc1c(O)nc2ccc(C(F)(F)F)cc2c1-c1cc(Cl)ccc1O` (centres undefined), for which the concentration in solution in data set [1] (solubility) was 190 µg/mL (≈ 426 µM). In the data set filed under Oryctolagus cuniculus, the Inhibition stood at 31%. The same compound came in with a hSlo current in data set [2] of 246%.

For the origin of these results see ChEMBL document CHEMBL1137183, “4-Aryl-3-(mercapto)quinolin-2-ones: novel maxi-K channel opening relaxants of corporal smooth muscle” (Bioorg Med Chem Lett, 2004).
